Shown are actives, neighbours in structure and some others; about 4.1% of the full set was active somewhere.
Cl transport mod: KCC2 (human) Cl- transport modulation; Q9H2X9; KCC2 cells, thallium flux FluoZin-2 fluorescence; B-score of Tl+ flux slope (higher = more flux/activation; lower = inhibition) at 10 µM; 2.2% of 190,000 active; AID 1456;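 active means thallium flux slope and its plate-corrected score both differing from the plate sample mean at a set confidence after two filtering rounds, in either direction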;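 further: slope of fluorescence scaled to starting intensity during 10 to 20 s after thallium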
KCNQ1 act: human KCNQ1 channel potentiation or activation; P51787; CHO-K1 KCNQ1, thallium flux FluxOR fluorescence; active compounds read high; B-score at 10 µM; 0.35% of 310,000 active;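 active means fluorescence ratio B-score, a plate-corrected score, at least three library SD, with initial intensity B-score within 5 SD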
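Doses: Single concentration per compound, DMSO matched to controls | Test system: KCNQ1-transfected CHO-K1 cells | Timing: 90 min dye loading and 20 min compound exposure, both at room temperature | Measured by: Kinetic FluxOR thallium fluorescence, 10-s 1-Hz baseline, 110-s post-stimulus read | Medium: Assay buffer with matched DMSO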
hERG protect: compounds protecting human hERG from proarrhythmic drug block | 0.51% of 310,000 active | activation (rescue from dofetilide block), less the hit threshold, % at 10 µM | Q12809 | CHO-hERG, FluxOR thallium flux, dofetilide IC70 present;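 active means activation above the mean of controls blocked by dofetilide plus 5 SD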;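 further: thallium influx through hERG after potassium depolarization seen as dye fluorescence rise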
KCNK3 inh: human KCNK3 channel inhibition, primary screen | O14649 | CHO-KCNK3 thallium flux, FluxOR fluorescence; active compounds read low | B-score at 10 µM | 0.84% of 340,000 active | AID 602410;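 active means B-score under library mean minus 4 SD, starting fluorescence ratio at most library mean plus 5 SD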;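 further: more negative B-score means stronger inhibition of thallium flux through KCNK3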
Target sequence (O14649 whole entry, looked up): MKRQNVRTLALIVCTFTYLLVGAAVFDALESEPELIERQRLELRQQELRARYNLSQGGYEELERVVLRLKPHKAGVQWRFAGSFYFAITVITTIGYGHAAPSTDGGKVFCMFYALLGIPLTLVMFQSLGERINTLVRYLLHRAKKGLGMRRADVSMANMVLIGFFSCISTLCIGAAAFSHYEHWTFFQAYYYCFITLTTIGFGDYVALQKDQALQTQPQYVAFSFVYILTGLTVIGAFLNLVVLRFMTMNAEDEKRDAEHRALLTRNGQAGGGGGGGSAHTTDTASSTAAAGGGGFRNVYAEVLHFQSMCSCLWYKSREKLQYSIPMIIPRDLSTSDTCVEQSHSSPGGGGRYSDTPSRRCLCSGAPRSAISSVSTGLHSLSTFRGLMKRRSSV
KCNK9 inh: inhibitors of human KCNK9 two-pore domain potassium channel; Q9NPC2; HEK293 KCNK9, FluxOR thallium flux fluorescence; active compounds read low; B-score at 10 µM; 1.2% of 310,000 active; AID 488922;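 active means ratio B-score over 3 SD below the library mean, with starting fluorescence within 5 SD of its mean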;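 further: negative B-score means less thallium flux so channel inhibition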
Target sequence (Q9NPC2 whole entry, looked up, the tested form may be a part): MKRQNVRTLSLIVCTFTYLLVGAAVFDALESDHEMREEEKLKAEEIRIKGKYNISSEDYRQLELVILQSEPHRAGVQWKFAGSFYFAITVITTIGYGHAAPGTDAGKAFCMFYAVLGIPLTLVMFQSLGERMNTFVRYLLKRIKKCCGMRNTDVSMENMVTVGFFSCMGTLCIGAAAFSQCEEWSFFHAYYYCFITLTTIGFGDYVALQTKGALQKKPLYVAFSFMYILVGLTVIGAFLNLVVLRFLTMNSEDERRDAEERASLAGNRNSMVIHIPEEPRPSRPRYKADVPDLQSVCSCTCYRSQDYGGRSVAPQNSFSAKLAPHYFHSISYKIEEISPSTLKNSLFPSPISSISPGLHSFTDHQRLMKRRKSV
KCNQ1 inh: blocks the human KCNQ1 potassium channel; CHO-K1 KCNQ1, FluxOR thallium flux fluorescence; active compounds read high; B-score at 10 µM; 1.3% of 310,000 active;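 active means compounds whose thallium flux B-score, printed positive for inhibition, exceeds three library SD while starting fluorescence stays within three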;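 further: channel opened by potassium depolarization with thallium stimulus after 20 min compound exposure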
KCC2 secondary: confirmation of human KCC2 transport modulators; shares compounds with Cl transport mod; 15% of 3,700 active; normalised thallium flux (F/F0 slope) at 10 µM; HEK293-KCC2, thallium flux, FluoZin2 fluorescence; active compounds read high;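 active means thallium flux slope above the same plate's solvent-only control mean plus 3 SD; inconclusive means the two replicate wells disagree; inactive means no significant difference from solvent-only control wells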
KCC2 bumet counter: thallium flux despite bumetanide block in KCC2 cells, secondary assay 3; shares compounds with Cl transport mod; HEK293-KCC2 + bumetanide/ouabain, thallium flux FluoZin2; active compounds read high; normalized thallium flux at 10 µM; 49% of 3,700 active; AID 1714;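 active means thallium entry rate above the same plate's blocked-transporter control wells by more than 3 SD; inconclusive means the two repeat wells disagree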;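 further: raw slope of fluorescence over initial fluorescence between 10 and 20 s after thallium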
KCC2 sec2: confirmation of human KCC2 transport modulators | 23% of 3,700 active | normalized thallium flux at 10 µM | shares compounds with Cl transport mod | AID 1715 | HEK293-KCC2, thallium flux FluoZin2 fluorescence; actives lie on both sides; F/F0 rise rate, 10–20 s post-thallium;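 active means thallium flux slope more than 3 SD above or below the plate's solvent-only control mean, mostly below; inconclusive means the two repeat wells disagreed; inactive means no significant shift from solvent-only controls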;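 further: raw slope with 0.1% DMSO as baseline and bumetanide as block control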
HEK counter1: acts in parental HEK cells, KCC2 counter-screen | shares compounds with Cl transport mod | HEK293 parental cells, thallium flux FluoZin2, ouabain; baseline-ratio fluorescence slope, 10–20 s after thallium | thallium flux rate (normalised fluorescence) at 10 µM | 46% of 3,700 active | AID 1716;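 active means thallium flux rate significantly above the same plate's solvent-only control wells, beyond their mean plus 3 SD; inconclusive means the two replicate wells gave conflicting results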
KCC2 ouabain: KCC2 (human) modulation, ouabain retest | shares compounds with Cl transport mod | HEK293-KCC2, thallium flux FluoZin2 fluorescence; bidirectional: low = inhibitor, high = activator | raw Tl+ flux slope (below DMSO = inhibition, above = activation) at 10 µM | 48% of 3,700 active | AID 1717;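 active means thallium flux slope beyond 3 SD from same-plate DMSO control mean in most replicates, usually higher, sometimes lower; inconclusive means repeat tests gave conflicting results; inactive means no significant difference from controls in most replicates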;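 further: slope of initial-normalized fluorescence between seconds 10 and 20 after thallium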
HEK293 Tl flux2: parental HEK flux effect, counter-screen 2. shares compounds with Cl transport mod. HEK293 parental, thallium flux FluoZin-2 fluorescence slope. thallium flux slope at 10 µM. 33% of 3,700 active;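 active means thallium flux slope above the same plate's solvent-control mean plus 3 SD in both duplicate wells; inconclusive means duplicate wells that disagreed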;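 further: run without ouabain in cells lacking the KCC2 cotransporter; slope of fluorescence scaled to its starting value between 10 and 20 s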
* marks the source's active call; other numbers are inactive results; i = inactive; u = inconclusive; x = not tested or not shown.

SMILES | Cl transport mod | KCNQ1 act | hERG protect | KCNK3 inh | KCNK9 inh | KCNQ1 inh | KCC2 secondary | KCC2 bumet counter | KCC2 sec2 | HEK counter1 | KCC2 ouabain | HEK293 Tl flux2
COc1ccc(/C=N/NC(=O)c2ccoc2C)cc1CN1CCN(c2ccc(F)cc2)CC1 | x | i | -14 | i | i | i | x | x | x | x | x | x
O=C(NC(=S)NNC(=O)c1cc2ccccc2cc1O)c1ccco1 | 48* | i | -20 | i | i | i | 0.021* | 0.073* | 0.034 | 0.05* | 0.058* | 0.014*
COc1ccc(NC(=O)CSc2nnc(CNC(=O)c3ccco3)o2)c(OC)c1 | x | i | -6 | i | i | i | 0.017 | 0.0052 | 0.027 | 0.0071 | 0.016 | 0.01
COC(=O)CC1C(=O)NCCN1C(=O)CSc1nc2ccccc2c(=O)n1CC(C)C (stereo not drawn) | 22* | i | -5 | i | i | i | 0.0067 | 0.035* | 0.04* | 0.032* | 0.038* | 0.026*
Cc1onc(-c2ccccc2)c1C(=O)Nc1ccc(Cl)c(S(=O)(=O)N2CCOCC2)c1 | x | x | x | i | x | x | x | x | x | x | x | x
CN=c1scc(-c2ccc(F)cc2)n1/N=C/c1ccc(O)c(O)c1 | -4.2* | x | x | i | x | x | 0.0048 | 0.0051 | 0.023* | 0.0069 | 0.015* | u
O=S(=O)(NCc1csc(-c2cccs2)n1)c1cccc(C(F)(F)F)c1 | -5.4* | i | -6 | i | i | i | u | 0.0036 | 0.019* | 0.0058* | 0.01* | u
Cc1cc(C(=O)Nc2ccc3ccccc3c2)c(C)o1 | x | i | -5 | i | i | i | x | x | x | x | x | x
O=C(NC(=S)NCC1CCCO1)c1ccc(Cl)cc1Cl (stereo not drawn) | 9* | i | 3 | i | i | i | 0.0097 | 0.029* | 0.029 | 0.011* | u | 0.0094
CC(C)Cn1c(N)c(C(=O)CSc2ncnc3sc4c(c23)CCCC4)c(=O)n(C)c1=O | 7.9* | i | -1 | i | i | i | 0.018 | 0.014* | 0.031 | 0.014* | 0.021* | 0.014*
Cc1nn2c(NCc3ccccn3)c3c(nc2c1-c1ccccc1)CCC3 | -0.32 | i | -19 | i | i | i | x | x | x | x | x | x
O=C(NC1CCCC1)c1ccccc1OCc1ccccc1 | -3.6* | i | -16 | i | i | i | 0.0071 | u | 0.027 | 0.0047* | 0.015* | 0.0083
Cc1nnc(SCC(=O)NNC(=O)c2ccco2)n1-c1cccc(Cl)c1 | -3.6* | i | -3 | i | i | i | 0.0094 | u | 0.03 | 0.008 | 0.065 | u
O=C(NC(=S)NN1CCCCC1c1cccnc1)c1ccc(Br)cc1 (stereo not drawn) | 65* | i | -14 | i | i | i | 0.033* | 0.099* | 0.046* | 0.04* | 0.066* | 0.02*
CCCCc1c(C)nc2ccc(C)cc2c1SCCC(=O)O | -3.8* | i | -9 | i | i | i | 0.0065 | u | 0.023* | 0.0075 | 0.015* | 0.01
CC(=O)c1ccc(N(C(=O)CNC(=O)c2ccco2)C(C(=O)NC2CCCC2)c2ccncc2)cc1 (stereo not drawn) | x | i | -2 | i | i | i | x | x | x | x | x | x
C/C(=C\C(=O)c1ccncc1)Nc1ccccc1O | 19* | i | 5.7* | i | i | i | 0.015* | 0.024* | 0.032 | 0.011* | 0.029 | 0.011*
CCN(c1ccccc1)c1cc(C)nc2nc(C)nn12 | 0.024 | i | -6 | i | i | i | x | x | x | x | x | x
COc1ccc(-c2nc(-c3ccccc3)c(-c3cccs3)[nH]2)cc1OC | -5.4* | i | -21 | i | i | i | 0.0094 | 0.0073 | 0.032 | 0.0043 | 0.018 | 0.011
O=C(NC(=S)NCc1ccco1)c1ccccc1 | 19* | i | -7 | i | i | i | u | 0.036* | 0.035 | 0.015* | 0.028 | 0.013*
Cc1ccc(C(=O)Nc2cc(Cl)ccc2N2CCCCC2)s1 | 0.4 | i | -12 | i | i | i | x | x | x | x | x | x
O=C(CCCn1c(=O)[nH]c2cc(Cl)ccc2c1=O)NCC1CCCO1 (stereo not drawn) | 8.6* | i | -10 | i | i | i | 0.01 | 0.0064 | 0.031 | 0.0069 | 0.021 | u
CCOc1ccc(NC(=O)CN(C)C(=O)CCc2ccccc2Cl)cc1OCC | x | i | -22 | i | i | i | x | x | x | x | x | x
Cc1cc(C)c(S(=O)(=O)N2CCOC2CNC(=O)C(=O)NCCCN2CCOCC2)c(C)c1 (stereo not drawn) | x | i | -2 | i | i | i | x | x | x | x | x | x
COCCN(CCOC)c1ncc(Cl)c(C(=O)c2c(C)cc3ccccn23)n1 | -1.2 | i | -6 | i | i | i | x | x | x | x | x | x
SMILES | Cl transport mod | KCNQ1 act | hERG protect | KCNK3 inh | KCNK9 inh | KCNQ1 inh | KCC2 secondary | KCC2 bumet counter | KCC2 sec2 | HEK counter1 | KCC2 ouabain | HEK293 Tl flux2
COc1ccc(N2C(=S)N=C(Nc3cccc(C)c3)C23CCCCC3)cc1 | 4.3* | i | 0 | i | i | i | 0.01 | 0.011* | 0.031 | 0.011* | 0.025 | 0.011*
CN(C)c1ccc(/C=N/NC(=O)c2ccccc2O)o1 | 5.1* | i | -5 | i | i | i | 0.01 | u | 0.033 | 0.011* | 0.02 | 0.012
CC(C)(C)c1cc(-c2n[nH]c(=S)n2-c2ccccc2F)n[nH]1 | 39* | i | 9.1* | i | i | i | 0.0072 | 0.047* | 0.045* | 0.033* | 0.042* | 0.03*
Cn1c(SCC#N)nc2ccccc2c1=O | 1.1 | i | -11 | i | i | i | x | x | x | x | x | x
COc1ccccc1NCCC(=O)OCC(=O)Nc1ccccc1Cl | x | x | x | i | x | x | x | x | x | x | x | x
Cc1ccc(/C=N/NC(=O)c2ccco2)s1 | -0.58 | i | -9 | i | i | i | x | x | x | x | x | x
CCOc1ccc(N2C(=O)CS/C2=N/NC(=O)COc2ccc3ccccc3c2)cc1 | -5* | i | -11 | i | i | i | 0.0087 | 0.006 | 0.029* | 0.0045 | 0.016* | 0.011

Screening data as filed in PubChem BioAssay.
